Experimental data as given in ChEMBL document CHEMBL5512642, “Novel triterpenoid pyrones, phthalimides and phthalates are selectively cytotoxic in CCRF-CEM cancer cells - Synthesis, potency, and mitochondrial mechanism of action” (Eur J Med Chem, 2024).
pIC50: −log10 of the molar value. The source made the active and inactive calls. The rule behind the calls is not given here.

Tests used:
CCRF-CEM [1] = assay: Induction of apoptosis in human CCRF-CEM cells assessed as late apoptotic cells at 5 time IC50 incubated for 24 hrs by Annexin V and propidium iodide staining based flow cytometry analysis (reference value: 0.5%); format: functional
[2] = Metabolic stability in human liver microsomes assessed as compound remaining at measured at 60 mins in presence of NADPH by RF-MS analysis; format: ADME, Microsome; details: read-out: Stability
Outline: (§1)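 Human liver microsomes with NADPH cofactor to assess phase I oxidation. Compound remaining sampled at 15, 30 and 60 min; intrinsic clearance derived and categorized. Run in triplicate.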

CCRF-CEM [3] = assay: Induction of apoptosis in human CCRF-CEM cells assessed as late apoptotic cells at 1 time IC50 incubated for 24 hrs by Annexin V and propidium iodide staining based flow cytometry analysis (reference value: 0.5%); format: functional
K562 = assay: Cytotoxicity against human K562 cells assessed as reduction in cell viability incubated for 72 hrs by MTS assay; format: functional, cell-based; details: K562, 72 h
[4] = Efflux ratio of apparent permeability across basolateral to apical side over apical to basolateral side in MDCK-MDR1 cells; format: ADME, cell-based, Canis lupus familiaris; details: dog
Outline: (§2)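 Caco-2 and MDCK-MDR1 monolayers; transport measured in both directions, apical→basolateral and basolateral→apical. Efflux ratio taken from the two directions; ER > 2 counted as active efflux. Compound recovery reported. Cell-based permeability runs done in duplicate.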

CCRF-CEM [5] = assay: Cytotoxicity against human CCRF-CEM cells assessed as reduction in cell viability incubated for 72 hrs by MTS assay; format: functional, cell-based
CCRF-CEM [6] = assay: Induction of apoptosis in human CCRF-CEM cells assessed as early apoptotic cells at 1 time IC50 incubated for 24 hrs by Annexin V and propidium iodide staining based flow cytometry analysis (reference value: 1.4%); format: functional
[7] = Metabolic stability in human liver microsomes assessed as compound remaining at measured at 15 mins in presence of NADPH by RF-MS analysis; format: ADME, Microsome; details: read-out: Stability; outline: as §1
CCRF-CEM [8] = assay: Induction of apoptosis in human CCRF-CEM cells assessed as necrotic cells at 5 time IC50 incubated for 24 hrs by Annexin V and propidium iodide staining based flow cytometry analysis (reference value: 0.; format: functional
CCRF-CEM [9] = assay: Induction of mitochondrial membrane potential loss in human CCRF-CEM cells assessed as cells with depolarized mitochondria (P2 gate) by measuring green fluorescence intensity at 5 time IC50 incubated for 24 hrs by JC-1 staining based flow cytometry (reference value: 2.1%)
[10] = Stability in human plasma assessed as compound remaining measured 15 mins by RF-MS analysis; format: ADME, cell-free; details: read-out: Stability
Outline: (§3)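 Compounds incubated in human plasma in vitro for up to 2 h. Percent remaining sampled at 15, 30, 60 and 120 min. Run in triplicate.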

U2OS = assay: Cytotoxicity against human U2OS cells assessed as reduction in cell viability incubated for 72 hrs by MTS assay; format: functional, cell-based
HCT-116 = assay: Cytotoxicity against human HCT-116 cells assessed as reduction in cell viability incubated for 72 hrs by MTS assay; format: functional, cell-based; details: HCT-116, 72 h
CEM-DNR = assay: Cytotoxicity against human CEM-DNR cells assessed as reduction in cell viability incubated for 72 hrs by MTS assay; format: functional, cell-based
CCRF-CEM [11] = assay: Induction of apoptosis in human CCRF-CEM cells assessed as viable cells at 1 time IC50 incubated for 24 hrs by Annexin V and propidium iodide staining based flow cytometry analysis (reference value: 98%); format: functional
[12] = Apparent permeability of the compound across apical to basolateral side in MDCK-MDR1 cells assessed as compound recovery at 10 uM incubated for 1 hr by RF-MS analysis; format: ADME, cell-based, Canis lupus familiaris; details: dog, read-out: Activity; outline: as §2
[13] = Plasma protein binding in human assessed as fraction bound at 10 uM by rapid equilibrium dialysis based RF-MS analysis; format: ADME, cell-free; details: read-out: PPB (converted)
Outline: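 Human plasma protein binding measured by equilibrium dialysis and reported as percent fraction bound. Run in triplicate.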

[14] = Stability in human plasma assessed as compound remaining measured 60 mins by RF-MS analysis; format: ADME, cell-free; details: read-out: Stability; outline: as §3
HCT 116 TP53(-/-) = assay: Cytotoxicity against human HCT116-p53-null cells assessed as reduction in cell viability incubated for 72 hrs by MTS assay; format: functional, cell-based
[15] = Cytotoxicity against human BJ cells assessed as reduction in cell viability incubated for 72 hrs by MTS assay; format: toxicity, cell-based
[16] = Efflux ratio of apparent permeability across basolateral to apical side over apical to basolateral side in human Caco-2 cells; format: ADME, cell-based; outline: as §2
CCRF-CEM [17] = assay: Induction of apoptosis in human CCRF-CEM cells assessed as necrotic cells at 1 time IC50 incubated for 24 hrs by Annexin V and propidium iodide staining based flow cytometry analysis (reference value: 0.1%); format: functional
CCRF-CEM [18] = assay: Antimitotic activity against human CCRF-CEM cells assessed as decrease in cell division at 5 times of IC50; format: functional, cell-based
Outline: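 Mitotic fraction scored with the pH3 Ser10 marker and DNA synthesis with BrdU incorporation. For transcription, cells received a short BrU pulse after the 24 h pre-incubation. Read by flow cytometry against untreated cells.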

A549 = assay: Cytotoxicity against human A549 cells assessed as reduction in cell viability incubated for 72 hrs by MTS assay; format: functional, cell-based; details: A549, 72 h
[19] = Apparent permeability of the compound in MDCK-MDR1 cells at 10 uM incubated for 1 hr by RF-MS analysis; format: ADME, cell-based, Canis lupus familiaris; details: dog; outline: as §2
CCRF-CEM [20] = assay: Induction of apoptosis in human CCRF-CEM cells assessed as reduction in Bcl-XL expression at 5 time of IC50 incubated for 24 hrs by Western blot analysis; format: functional, cell-based
Outline: (§4)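 Lysate 20 µg protein per lane on SDS-PAGE, transferred to nitrocellulose, blocked in 5% BSA/TBS-Tween. Probed overnight at 4 °C with anti-caspase-3, Bcl-2, Bcl-XL, β-actin, then HRP secondary 1 h. ECL chemiluminescence detection.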

[21] = Cytotoxicity against human K562-Tax cells assessed as reduction in cell viability incubated for 72 hrs by MTS assay; format: functional, cell-based
[22] = Cytotoxicity against human MRC5 cells assessed as reduction in cell viability incubated for 72 hrs by MTS assay; format: toxicity, cell-based
CCRF-CEM [23] = assay: Induction of mitochondrial membrane potential loss in human CCRF-CEM cells assessed as cells with depolarized mitochondria (P2 gate) by measuring green fluorescence intensity at 1 time IC50 incubated for 24 hrs by JC-1 staining based flow cytometry (reference value: 2.1%)
[24] = Stability in human plasma assessed as compound remaining measured 120 mins by RF-MS analysis; format: ADME, cell-free; details: read-out: Stability; outline: as §3
[25] = Apparent permeability of the compound in human Caco-2 cells; format: ADME, cell-based; outline: as §2
CCRF-CEM [26] = assay: Induction of apoptosis in human CCRF-CEM cells assessed as early apoptotic cells at 5 time IC50 incubated for 24 hrs by Annexin V and propidium iodide staining based flow cytometry analysis (reference value: 1.4%); format: functional
[27] = Metabolic stability in human liver microsomes assessed as compound remaining at measured at 30 mins in presence of NADPH by RF-MS analysis; format: ADME, Microsome; details: read-out: Stability; outline: as §1
CCRF-CEM [28] = assay: Induction of apoptosis in human CCRF-CEM cells assessed as viable cells at 5 time IC50 incubated for 24 hrs by Annexin V and propidium iodide staining based flow cytometry analysis (reference value: 98%); format: functional
[29] = Apparent permeability of the compound across apical to basolateral side in human Caco-2 cells assessed as compound recovery; format: ADME, cell-based; details: read-out: Activity; outline: as §2
CCRF-CEM [30] = assay: Induction of apoptosis in human CCRF-CEM cells assessed as reduction in Bcl-2 expression at 5 time of IC50 incubated for 24 hrs by Western blot analysis; format: functional, cell-based; outline: as §4
[31] = Stability in human plasma assessed as compound remaining measured 30 mins by RF-MS analysis; format: ADME, cell-free; details: read-out: Stability; outline: as §3
CCRF-CEM [32] = assay: Induction of apoptosis in human CCRF-CEM cells assessed as reduction in caspase-3 expression at 5 time of IC50 incubated for 24 hrs by Western blot analysis; format: functional, cell-based; outline: as §4

Compound	Activity (CCRF-CEM [1])	remaining at 1 h [2]	Activity (CCRF-CEM [3])	pIC50 (K562)	pIC50 (CCRF-CEM [5])	Activity (CCRF-CEM [6])	remaining at 0.25 h [7]	Activity (CCRF-CEM [8])	Activity (CCRF-CEM [9])	remaining at 0.25 h [10]	pIC50 (U2OS)	pIC50 (HCT-116)	pIC50 (CEM-DNR)	Activity (CCRF-CEM [11])	recovery at 1 h, 10 µM [12]	fraction unbound at 10 µM [13]	remaining at 1 h [14]	pIC50 (HCT 116 TP53(-/-))	IC50 at 72 h [15]	Activity (CCRF-CEM [17])	also measured
C=C(C)[C@@H]1CC[C@]2(C(=O)O)CC[C@]3(C)[C@H](CC[C@@H]4[C@@]5(C)Cc6c(C(F)(F)F)cc(C(=O)OC)c(C(=O)OC)c6C(C)(C)[C@@H]5CC[C@]43C)[C@@H]12	4.2%	76%	2.8%	4.74	5.42	4.3%	91%	0%	38.1%	103%	4.77	4.64	< 4.30	92.9%	71.2%	0.184	96.2%	4.89	> 50 µM	0%	efflux ratio [4]: 6.95; efflux ratio [16]: 5.62; Activity (CCRF-CEM [18]): Active; pIC50 (A549): 4.74; Papp at 1 h, 10 µM [19]: 4.46 ×10⁻⁶ cm/s; Activity (CCRF-CEM [20]): Active; pIC50 [21]: < 4.30; IC50 at 72 h [22]: > 50 µM; Activity (CCRF-CEM [23]): 2.4%; remaining at 2 h [24]: 93.8%; Papp [25]: 1.73 ×10⁻⁶ cm/s; Activity (CCRF-CEM [26]): 8.5%; remaining at 0.5 h [27]: 102%; Activity (CCRF-CEM [28]): 87.3%; recovery [29]: 75.8%; Activity (CCRF-CEM [30]): Active; remaining at 0.5 h [31]: 96.7%
C=C(C)[C@@H]1CC[C@]2(C(=O)O)CC[C@]3(C)[C@H](CC[C@@H]4[C@@]5(C)CC6=C(C7C(=O)N(c8ccccc8)C(=O)C7C=C6C(F)(F)F)C(C)(C)[C@@H]5CC[C@]43C)[C@@H]12 (stereo partly specified)	2.9%	79%	3.2%	4.60	5.38	4.3%	99%	0.1%	2.6%	100%	5.12	5.11	4.70	92.5%	94.1%	0.273	95.8%	4.92	> 50 µM	0%	Activity (CCRF-CEM [32]): Active; pIC50 (A549): 5.01; Papp at 1 h, 10 µM [19]: 0.1 ×10⁻⁶ cm/s; Activity (CCRF-CEM [20]): Active; pIC50 [21]: 5.01; IC50 at 72 h [22]: 28 µM; Activity (CCRF-CEM [23]): 2%; remaining at 2 h [24]: 101%; Papp [25]: 0.04 ×10⁻⁶ cm/s; Activity (CCRF-CEM [26]): 5.2%; Activity (CCRF-CEM [28]): 91.8%; recovery [29]: 86%; Activity (CCRF-CEM [30]): Active; remaining at 0.5 h [31]: 92.7%
